Measurements as given in ChEMBL document CHEMBL1135464, “3-Aryl-2-quinolone derivatives: synthesis and characterization of in vitro and in vivo antitumor effects with emphasis on a new therapeutical target connected with cell migration” (J Med Chem, 2002).
The source made the active and inactive calls. The calls are words filed in the database; no cut-off is given here.

Tests used:
A549 [1] = test: (§1) Cytotoxicity against A549 nonsmall lung cell line using MTT colorimetric assay; NE is no effect at 1x 10 E-5; type: functional, cell-based, Homo sapiens
Outline: (§2)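 Human tumour lines from ATCC were grown at 37 °C in sealed dishes in MEM with 5% FCS. Cells were seeded at 40000 cells/mL in 96-well plates and left 24 h to plate. Each drug was then tested at six concentrations from 10^-5 to 10^-9 M. Growth was read by colorimetric MTT assay.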

U373 MG [2] = test: (§3) Cytotoxicity against U-373 MG glioblastomas using MTT colorimetric assay; NE is no effect at 1x 10 E-5; type: functional, cell-based, Homo sapiens; settings: u-373mg atcc; outline: as §2
J82 [3] = test: (§4) Cytotoxicity against J82 bladder cell lines using MTT colorimetric assay; NE is no effect at 1x 10 E-5; type: functional, cell-based, Homo sapiens; outline: as §2
HCT-15 [4] = test: (§5) Cytotoxicity against HCT-15 colon cell line using MTT colorimetric assay; NE is no effect at 1x 10 E-5; type: functional, cell-based, Homo sapiens; outline: as §2
U-87 MG [5] = test: (§6) Cytotoxicity against U-87 MG glioblastomas using MTT colorimetric assay; NE is no effect at 1x 10 E-5; type: functional, cell-based, Homo sapiens; settings: u-87mg atcc; outline: as §2
LoVo [6] = test: (§7) Cytotoxicity against LoVo colon cell line using MTT colorimetric assay; NE is no effect at 1x 10 E-5; type: functional, cell-based, Homo sapiens; outline: as §2
PC-3 [7] = test: (§8) Cytotoxicity against prostate cell line PC-3 using MTT colorimetric assay; NE is no effect at 1x 10 E-5; type: functional, cell-based, Homo sapiens; outline: as §2
T47D [8] = test: (§9) Cytotoxicity against Breast cancer cell line T-47D using MTT colorimetric assay; NE is no effect at 1x 10 E-5; type: functional, cell-based, Homo sapiens; outline: as §2
T-24 [9] = test: (§10) Cytotoxicity against T24 bladder cell lines using MTT colorimetric assay; NE is no effect at 1x 10 E-5; type: functional, cell-based, Homo sapiens; outline: as §2
MCF7 [10] = test: (§11) Cytotoxicity against Breast cancer cell line MCF-7 using MTT colorimetric assay; NE is no effect at 1x 10 E-5; type: functional, cell-based, Homo sapiens; outline: as §2
A 172 [11] = test: (§12) Cytotoxicity against A-172 glioblastomas using MTT colorimetric assay; NE is no effect at 1x 10 E-5; type: functional, cell-based, Homo sapiens; outline: as §2
A-427 [12] = test: (§13) Cytotoxicity against A-427 nonsmall lung cell line using MTT colorimetric assay; NE is no effect at 1x 10 E-5; type: functional, cell-based, Homo sapiens; outline: as §2
[13] = Evaluated in vivo for maximum tolerated dose and found to be nontoxic; type: ADME, organism-based
LoVo [14] = test: as §7; type: functional, cell-based; settings: Homo sapiens; outline: as §2
PC-3 [15] = test: as §8; type: functional, cell-based; settings: Homo sapiens; outline: as §2
HCT-15 [16] = test: as §5; type: functional, cell-based; settings: Homo sapiens; outline: as §2
J82 [17] = test: as §4; type: functional, cell-based; settings: Homo sapiens; outline: as §2
A549 [18] = test: as §1; type: functional, cell-based; settings: Homo sapiens; outline: as §2
T-24 [19] = test: as §10; type: functional, cell-based; settings: Homo sapiens; outline: as §2
MCF7 [20] = test: as §11; type: functional, cell-based; settings: Homo sapiens; outline: as §2
T47D [21] = test: as §9; type: functional, cell-based; settings: Homo sapiens; outline: as §2
U-87 MG [22] = test: as §6; type: functional, cell-based; settings: Homo sapiens; U-87MG ATCC; outline: as §2
U373 MG [23] = test: as §3; type: functional, cell-based; settings: Homo sapiens; U-373MG ATCC; outline: as §2
A-427 [24] = test: as §13; type: functional, cell-based; settings: Homo sapiens; outline: as §2
A 172 [25] = test: as §12; type: functional, cell-based; settings: Homo sapiens; outline: as §2
LoVo [26] = test: Cytotoxicity measured on LoVo colon cell line using MTT colorimetric assay; type: functional, cell-based; settings: Homo sapiens; outline: as §2
T-24 [27] = test: Cytotoxicity against T24 bladder cell lines using MTT colorimetric assay; type: functional, cell-based; settings: Homo sapiens; outline: as §2
HCT-15 [28] = test: Cytotoxicity against HCT-15 colon cell line using MTT colorimetric assay; type: functional, cell-based; settings: Homo sapiens; outline: as §2
T47D [29] = test: Cytotoxicity against Breast cancer cell line T-47D using MTT colorimetric assay; type: functional, cell-based; settings: Homo sapiens; outline: as §2
MCF7 [30] = test: Cytotoxicity against Breast cancer cell line MCF-7 using MTT colorimetric assay; type: functional, cell-based; settings: Homo sapiens; outline: as §2
U-87 MG [31] = test: Cytotoxicity against U-87 MG glioblastomas using MTT colorimetric assay; type: functional, cell-based, U-87MG ATCC; settings: Homo sapiens; outline: as §2
U373 MG [32] = test: Cytotoxicity against U-373 MG glioblastomas using MTT colorimetric assay; type: functional, cell-based, U-373MG ATCC; settings: Homo sapiens; outline: as §2
A-427 [33] = test: Cytotoxicity against A-427 nonsmall lung cell line using MTT colorimetric assay; type: functional, cell-based; settings: Homo sapiens; outline: as §2
J82 [34] = test: Cytotoxicity against J82 bladder cell lines using MTT colorimetric assay at 1x 10 E-5; type: functional, cell-based; settings: Homo sapiens; outline: as §2
PC-3 [35] = test: Cytotoxicity against prostate cell line PC-3 using MTT colorimetric assay; type: functional, cell-based; settings: Homo sapiens; outline: as §2
A 172 [36] = test: Cytotoxicity against A-172 glioblastomas using MTT colorimetric assay; type: functional, cell-based; settings: Homo sapiens; outline: as §2
A549 [37] = test: Cytotoxicity against A549 nonsmall lung cell line using MTT colorimetric assay; type: functional, cell-based; settings: Homo sapiens; outline: as §2
T47D [38] = test: Cytotoxicity against Breast cancer cell line T-47D using MTT colorimetric assay at 1x 10 E-5; NE is no effect at 1x 10 E-5; type: functional, cell-based, Homo sapiens; outline: as §2
HCT-15 [39] = test: Cytotoxicity against HCT-15 colon cell line using MTT colorimetric assay a; NE is no effect at 1x 10 E-5; type: functional, cell-based, Homo sapiens; outline: as §2
J82 [40] = test: Cytotoxicity against J82 bladder cell lines using MTT colorimetric assay; type: functional, cell-based; settings: Homo sapiens; outline: as §2
MCF7 [41] = test: Cytotoxicity against Breast cancer cell line MCF-7 using MTT colorimetric assay at 1x 10 E-5; type: functional, cell-based; settings: Homo sapiens; outline: as §2

Structure (SMILES)	IC50 (A549 [1])	IC50 (U373 MG [2])	IC50 (J82 [3])	IC50 (U-87 MG [5])	IC50 (LoVo [6])	IC50 (PC-3 [7])	IC50 (T-24 [9])	IC50 (MCF7 [10])	IC50 (A 172 [11])	IC50 (A-427 [12])	MTD [13]	IC50 (LoVo [26])	IC50 (T-24 [27])	IC50 (HCT-15 [28])	IC50 (T47D [29])	IC50 (U-87 MG [31])	IC50 (U373 MG [32])	IC50 (A-427 [33])	IC50 (PC-3 [35])	IC50 (A 172 [36])	other results
COc1ccc(-c2cc3c(OC)cc(OC)cc3n(CCCN(C)C)c2=O)cc1	No effect	No effect	No effect	No effect	No effect	No effect	No effect	No effect	No effect	No effect	160 mg/kg	–	–	–	–	–	–	–	–	–	IC50 (HCT-15 [4]): No effect; IC50 (T47D [8]): No effect
COc1ccc(-c2cc3c(OC)cc(OC)cc3nc2S)cc1	–	–	–	–	–	–	–	–	–	–	160 mg/kg	–	–	–	–	–	–	–	–	–	Cytotoxicity (LoVo [14]): inactive; Cytotoxicity (PC-3 [15]): inactive; Cytotoxicity (HCT-15 [16]): inactive; Cytotoxicity (J82 [17]): inactive; Cytotoxicity (A549 [18]): inactive; Cytotoxicity (T-24 [19]): inactive; Cytotoxicity (MCF7 [20]): inactive; Cytotoxicity (T47D [21]): inactive; Cytotoxicity (U-87 MG [22]): inactive; Cytotoxicity (U373 MG [23]): inactive; Cytotoxicity (A-427 [24]): inactive; Cytotoxicity (A 172 [25]): inactive
COc1ccc(-c2cc3c(OC)cc(OC)cc3n(CCC(=O)OCc3ccccc3)c2=O)cc1	–	–	–	–	–	–	–	–	–	–	160 mg/kg	> 10 µM	> 10 µM	> 10 µM	> 10 µM	> 10 µM	> 10 µM	> 10 µM	> 10 µM	> 10 µM	IC50 (MCF7 [30]): > 10 µM; IC50 (J82 [34]): > 10 µM; IC50 (A549 [37]): > 10 µM
COc1ccc(-c2cc3c(OC)cc(OC)cc3n(CCC(=O)O)c2=O)cc1	No effect	No effect	No effect	No effect	No effect	No effect	No effect	No effect	No effect	No effect	160 mg/kg	–	–	–	–	–	–	–	–	–	IC50 (T47D [38]): No effect; IC50 (HCT-15 [39]): No effect
CCN(CC)C(=O)Cn1c(=O)c(-c2ccc(OC)cc2)cc2c(OC)cc(OC)cc21	–	–	–	–	–	–	–	–	–	–	160 mg/kg	> 10 µM	> 10 µM	> 10 µM	> 10 µM	> 10 µM	> 10 µM	> 10 µM	> 10 µM	> 10 µM	IC50 (J82 [40]): > 10 µM; IC50 (MCF7 [41]): > 10 µM; IC50 (A549 [37]): > 10 µM
